Screening data (PubChem)
Most compounds without a hit are left out; they make up all but 3.5% or so of the library.
HIV Env fusion = inhibitors of HIV Env-mediated cell fusion | HeLa-JRFL Env/CEM21 cell fusion, luciferase | inhibition, % at 12.3 µM | actives 1.1% (n = 360,000);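 active = mean replicate inhibition score of at least 50 and every replicate individually at or above 50; inconclusive = only one of the two criteria met; inactive = mean below 50 and not all replicates reaching 50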;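 note: 0% = plate neutral controls and 100% = maraviroc near 300 nM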
PGC1a acetyl inh = modulators of PGC1a acetylation; U2OS PGC1a acetylation, AlphaScreen anti-acetyl-lysine; with virally co-expressed GCN5 acetyltransferase; actives 0.17% (n = 350,000); inhibition, % at 15.6 µM;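 active = every replicate shows inhibition of at least 40%; inconclusive = mean inhibition at least 40% but some replicate below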;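 note: 0% = neutral control wells and 100% = positive control wells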
Ecoli rRNA inh = selective bacterial rRNA inhibition in E. coli; actives 1.6% (n = 350,000); E. coli WT GFP vs humanized-ribosome RFP mutants, fluorescence, 24 h; stronger effect = lower value; DMSO median 0, no signal -100; GFP signal change (wild-type ribosome), % (no concentration beside the values);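 active = significant combined selectivity score with lowered wild-type GFP, culture density cut under 30%, mutant RFP and density less affected; inactive = any of these conditions unmet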
DENV2 CPE = protects cells from dengue virus 2 cytopathic effect. DENV2-infected cells, cytopathic effect rescue, plate reader. CPE inhibition, % at 9.99 µM. actives 1.7% (n = 350,000). AID 651640; in the data active = CPE inhibition above about 20%, passing the limit was not always enough; inconclusive = no clear call, values can overlap the other calls; tested in BHK-21 cells;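 note: 0% = median of neutral control wells and 100% = median of positive control wells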
PglD inh = inhibitors of Campylobacter jejuni PglD acetyltransferase. actives 0.098% (n = 360,000). inhibition, % at 12.5 µM. AID 602405. purified PglD enzyme, DTNB colorimetric CoA detection; in the data active = inhibition above about 16%, passing the limit was not always enough; inconclusive = no clear call, values can overlap the other calls
FN deposit inh = fibronectin deposition inhibition; actives 0.086% (n = 350,000); AID 743247; inhibition, % at 12.6 µM; AH1F fibroblasts, Alexa488-fibronectin deposition fluorescence, overnight;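 active = mean inhibition across replicates of 30% or more, regardless of how many single replicates reach that level; inconclusive = mean under 30% yet at least half of replicates reach 30%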;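 note: positive control wells lacked labelled fibronectin entirely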
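Assay system: AH1F fibroblast monolayer, labelled fibronectin deposition. Amount: 10000 cells per well. Also added: labelled fibronectin 24 nM. Compound: single-point pinned compound. Incubation: cell attachment 1 h, compound and FN exposure overnight. Detection: fluorescence after three HBSS washes, excitation 485 nm, emission 525 nm. Read-out: inhibition of fibronectin deposition signal.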
* marks the source's active call; other numbers are inactive results; ? = inconclusive; . = no result shown; [ ] = another dose, or the depositor's remark.

SMILES | HIV Env fusion | PGC1a acetyl inh | Ecoli rRNA inh | DENV2 CPE | PglD inh | FN deposit inh
CN(C)c1ccc(O)c2c1CC1CC3C(N(C)C)C(=O)C(C(N)=O)=C(O)[C@@]3(O)C(=O)C1=C2O (stereo not given in full) | 34 | 7 | -60 | -9 | 3 | -4
C[C@H](CO)N1C[C@H](C)[C@H](CN(C)S(=O)(=O)c2ccc(F)cc2)Oc2ccc(NS(=O)(=O)c3ccccc3)cc2CC1=O | 86*[16.7 µM] | 1 | -1 | -4 | 1 | .
CO[C@@H]1CN(C)C(=O)c2ccc(NS(=O)(=O)c3cccc(F)c3)cc2OC[C@@H](C)N(Cc2cc(F)ccc2F)C[C@@H]1C | . | -16 | -3 | -1 | 0 | -15
COc1ccc2c3c([nH]c2c1)[C@@H](CO)N(C(=O)Cc1ccccc1)CC31CN(C(=O)Nc2ccccc2F)C1 | . | 6 | -7 | 0 | . | .
CCCOc1ccc(/C=N/Nc2cc(N3CCOCC3)ncn2)c(O)c1 | 67* | . | 18 | -10 | 11 | 4
O=C1C(=O)c2cccnc2-c2ncccc21 | 60* | . | -52 | 1 | . | 45*
COCCNC(=O)C[C@@H]1C=C[C@H](NC(=O)NC2CCCC2)[C@@H](CO)O1 | -77[16.7 µM] | 3 | -1 | -8 | 2 | -13
Cc1cc(C)cc(-n2cccc2/C=C2/C(=N)N3C(=NC2=O)SN=C3S(C)(=O)=O)c1 | 8 | 6 | -28* | -3 | . | .
C[C@H]1CN([C@@H](C)CO)C(=O)Cc2cc(NC(=O)CCN3CCOCC3)ccc2O[C@H]1CN(C)Cc1ccc2c(c1)OCO2 | 0[16.7 µM] | 6 | 1 | 5 | 9 | .
Cc1ccc(S(=O)(=O)N(C)C[C@@H]2Oc3ccc(NC(=O)CCCCCC(=O)Nc4ccccc4N)cc3CC(=O)N([C@H](C)CO)C[C@@H]2C)cc1 | 72*[16.7 µM] | 9 | -3 | 5 | 4 | .
C[C@@H]1CCCCO[C@@H](CN(C)C(=O)CCC(F)(F)F)[C@H](C)CN([C@H](C)CO)C(=O)c2cc(NC(=O)C3CCCCC3)ccc2O1 | 0[16.7 µM] | 1 | -2 | -2 | -1 | -10
COCC#Cc1ccc([C@H]2[C@H](CO)N3C(=O)CN(C(=O)CN4CCOCC4)C[C@@H]23)cc1 | . | -26 | 6 | 0 | . | 5
C[C@H](CO)N1C[C@H](C)[C@@H](CN(C)Cc2cccc(F)c2)Oc2ncc(C#CCc3ccccc3)cc2C1=O | . | -16 | -35* | -9 | 3 | -4
Cc1ccc(S(=O)(=O)Nc2ccc3c(c2)C(=O)N([C@H](C)CO)C[C@@H](C)[C@@H](CN(C)Cc2ccc(-c4ccccc4)cc2)O3)cc1 | 60*[16.7 µM] | -17 | 0 | -2 | -2 | .
CO[C@@H](CN(C)C(=O)c1cc(Cl)cc(Cl)c1)[C@H](C)CN(C(=O)Nc1ccc(F)cc1)[C@@H](C)CO | . | 8 | -6 | 92* | -2 | -5
O=C1CN(C(=O)COC(=O)c2c(F)cccc2Cl)c2ccccc2N1 | . | 1 | -1 | 26* | 3 | -3
O=C(C[C@H]1C[C@H]2c3cc(NS(=O)(=O)c4ccccc4)ccc3O[C@H]2[C@H](CO)O1)NCC(F)(F)F | -3[16.7 µM] | 1 | -6 | 2 | 0 | 6
Cc1[nH]c2ccccc2c1/C=N/NC(=O)c1cc(-c2ccccc2)n[nH]1 | 35 | -5 | -23* | ? | -9 | -10
C[C@H](CO)N1C[C@H](C)[C@H](CN(C)S(=O)(=O)c2ccccc2)Oc2ccc(NS(C)(=O)=O)cc2C1=O | -6[16.7 µM] | -10 | 4 | . | . | .
C[C@@H]1CN([C@@H](C)CO)C(=O)c2cc(NS(=O)(=O)c3cn(C)cn3)ccc2O[C@@H](C)CCCCO[C@H]1CN(C)S(=O)(=O)c1ccc(Cl)cc1 | -3[16.7 µM] | 10 | -5 | 3 | 0 | .
CN1C(=O)c2cc(NC(=O)C3CCOCC3)ccc2OC[C@H]2O[C@H](CC(=O)NCCc3ccncc3)CC[C@H]21 | 6[16.7 µM] | . | 8 | 10 | 3 | 13
C[C@@H]1CCCCO[C@@H](CN(C)C(=O)Nc2cccc3ccccc23)[C@H](C)CN([C@@H](C)CO)C(=O)c2cc(NC(=O)Cc3ccccc3)ccc2O1 | -72[16.7 µM] | 15 | -3 | 2 | -2 | .
O=C(Nc1cccc(C(F)(F)F)c1)c1csc(COCCO)n1 | 11 | -8 | -2 | 24* | -2 | 6
CC(C(=O)NCc1ccccc1)n1c(CSCCOc2ccccc2)nc2ccccc21 (stereo not given) | -2 | . | . | 40* | . | 4
CCCCn1cnc2c(c(-c3ccccc3)c(-c3ccccc3)n2Cc2ccco2)c1=N | 11 | -24 | . | -16 | 3 | 39*
SMILES | HIV Env fusion | PGC1a acetyl inh | Ecoli rRNA inh | DENV2 CPE | PglD inh | FN deposit inh
O=[N+]([O-])c1cccc2c(S(=O)(=O)N3CCCCC3)cccc12 | 25 | . | -13 | 53* | 0 | -1
CCCn1c(=S)[nH]c2cc(C(=O)N3CCCC(C(=O)OCC)C3)ccc2c1=O (stereo not given) | 84* | -3 | . | . | 4 | .
COC1=CC(=O)c2nc(Cl)ccc2C1=O | 24 | . | 5 | -10 | . | 10
CCN(c1ccc(OC)cc1)S(=O)(=O)c1ccc2c(c1)NC(=O)CS2 | 0 | -28 | -27* | 11 | 0 | 5
Cc1cc(=O)oc2cc(OCCSCCN3CCCC3)ccc12 | -20 | 16 | 7 | 37* | -1 | -4
O=C1CCCc2ccccc2N1Cc1ccc(Cl)cc1Cl | . | 56* | . | . | . | .
CC(C)NC(=O)N[C@H]1CC[C@H](CCn2cc(-c3ccccc3)nn2)O[C@@H]1CO | 42[16.7 µM] | -1 | -1 | -3 | 2 | 10
O=C(COc1ccccc1)Nc1cc(C(F)(F)F)ccc1N1CCCC1 | . | -14 | . | . | 8 | .
C=CCNC(=S)N/N=C/c1ccc(C)cc1C | -30 | 1 | -17* | 9 | . | 4
C[C@@H]1CN([C@H](C)CO)C(=O)Cc2cc(NS(=O)(=O)c3ccccc3)ccc2O[C@@H]1CN(C)S(=O)(=O)c1ccccc1 | -13[16.7 µM] | -3 | -3 | -20 | 1 | .
CO[C@H]1CN(C)C(=O)c2cc(NC(C)=O)ccc2OC[C@H](C)N(Cc2cccnc2)C[C@H]1C | -8[16.7 µM] | 12 | 3 | . | 4 | -7
CCNC(=O)/C(C#N)=C/c1c(N(Cc2ccccc2)Cc2ccccc2)nc2ccccn2c1=O | 9 | . | -18* | . | . | 2
CCCNC(=O)N1CCC2(CC1)CN(C(=O)COC)[C@H](CO)c1[nH]c3cc(OC)ccc3c12 | . | 5 | 1 | 28* | . | -2
O=C(Nc1ccc(CN2CCS(=O)(=O)CC2)cc1)c1ccc(C(F)(F)F)cc1 | 76* | -13 | . | 12 | -4 | -4
C[C@@H]1CN([C@H](C)CO)C(=O)Cc2cc(NC(=O)Nc3ccc(F)cc3)ccc2O[C@H]1CN(C)Cc1ccc(-c2ccccc2)cc1 | -2[16.7 µM] | 4 | 1 | -1 | 11 | -5
COc1ccc(S(=O)(=O)N(C)C[C@H]2Oc3c(NC(=O)Nc4ccc(C(F)(F)F)cc4)cccc3C(=O)N([C@H](C)CO)C[C@@H]2C)cc1 | . | -3 | -5 | 21* | -3 | -3
